# Experimental data from ChEMBL document CHEMBL1134437, “Synthesis and biological evaluation of novel pyrazoles and indazoles as activators of the nitric oxide receptor, soluble guanylate cyclase” (J Med Chem, 2001).
# Experiments:
# Homo sapiens [1] = species: Homo sapiens; experiment: Percent inhibition of collagen-induced platelet aggregation at 100 uM concentration; type: functional
# [2] = (§1) Bovine sGC stimulation measured as relative enzyme activity (percentage of DEA/NO response for the compound to compound 3); type: functional
# How it was run: (§2)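 Baculovirus-expressed bovine sGC from Sf21 cells, partially purified on Mono-Q. Compound at 1 µM single concentration in Tris buffer pH 7.4 with 5 mM MgCl2, IBMX and GTP; sGC submaximally stimulated with 300 nM DEA/NO, 10 min at room temperature. cGMP by competitive enzyme immunoassay, duplicate, at least n = 2; expressed as % of DEA/NO response, then ratio to benzydamine.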
# [3] = Activation of sGC Enzyme (soluble Guanylate Cyclase) in Sf21 cells infected with baculo virus in the presence of 30 nM of PAPA/NO; type: functional, cell-based
# How it was run: (§3)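 Bovine sGC expressed in Sf21 cells (baculovirus, 2.5 µg/mL hemin, 27 °C, 48 h), partially purified by Mono-Q anion exchange. Reaction in Tris buffer pH 7.4 with 5 mM MgCl2, 120 µg/mL enzyme, IBMX and GTP, stimulated by 30 nM PAPA/NO, room temperature, 10 min. cGMP read by competitive enzyme immunoassay. EC50 from nonlinear regression, mean ± SEM of at least 3 independent experiments.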
# Homo sapiens [4] = species: Homo sapiens; experiment: Concentration required to inhibit collagen-induced platelet aggregation by 50%; type: functional
# How it was run: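 Washed human platelets, prepared from citrated blood with PGI2 and normalized to 250 000 cells/µL in calcium-free Tyrode's buffer pH 7.4. Compound (DMSO ≤0.1% final) added 1 min before an EC50 dose of collagen. Light-transmittance aggregometry at 37 °C, response read 3 min after collagen and normalized to collagen control. IC50 from dose-response curves, mean ± SEM, at least 2 experiments.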
# [5] = Bioavailability in rat after (dose 2 mg/kg p.o.); type: ADME, organism-based; settings: in vivo, po
# How it was run: (§4)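 Male Sprague-Dawley rats, cassette-dosed at 2 mg/kg in PBS orally (iv arm also run). Serum extracted into diethyl ether and analysed by reversed-phase C18 HPLC.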
# [6] = (§5) Compound was evaluated for pharmacokinetic parameter was determined after oral dosing of 2 mg/kg in rat; type: ADME, organism-based; design: dose 2 mg/kg, route oral; settings: in vivo; how it was run: as §4
# Rattus norvegicus [7] = experiment: as §5; type: ADME, organism-based; design: dose 2 mg/kg, route oral; settings: in vivo; how it was run: as §4
# [8] = Activation of bovine sGC Enzyme (soluble Guanylate Cyclase) in Sf21 cells infected with baculo virus in the presence of 30 nM of PAPA/NO; type: cell-based; how it was run: as §3
# Rattus norvegicus [9] = experiment: Area under curve (AUC) was determined after oral dosing of 5 mg/kg in rat; type: ADME, organism-based; design: dose 5 mg/kg, route oral; settings: in vivo
# How it was run: (§6)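 Male Sprague-Dawley rats given 5 mg/kg in PBS orally (iv arm also run). Blood taken predose and at 0.5, 1, 2, 3, 4, 6, 10 and 24 h after oral dosing. Serum extracted into diethyl ether and analysed by reversed-phase C18 HPLC.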
# [10] = Cmax was determined after oral dosing of 5 mg/kg in rat; type: ADME, organism-based; design: dose 5 mg/kg, route oral; settings: in vivo; how it was run: as §6
# [11] = Bioavailability in rat after (dose 5 mg/kg p.o.); type: ADME, organism-based; settings: in vivo, po; how it was run: as §6
# Homo sapiens [12] = species: Homo sapiens; experiment: Percent inhibition of collagen-induced platelet aggregation by 50% at a concentration of 100 uM; type: functional
# [13] = as §1; how it was run: as §2
# Homo sapiens [14] = species: Homo sapiens; experiment: Percent inhibition of collagen-induced platelet aggregation at 50 uM concentration; type: functional
SMILES,REA [2],further results
CN(C)CCCOc1cc(C(=O)N2CCOCC2)n(Cc2ccccc2)n1,0.84,inhibition at 100 µM (Homo sapiens [1]): 90%
CN(C)CCOc1nn(Cc2ccccc2)c2ccccc12,0.33,
OCc1ccc(-c2nn(Cc3ccccc3)c3ccccc23)o1,,EC50 [3]: 4.11 µM
CN(C)CCCOc1cc(C(=O)N(C)C)n(Cc2ccccc2)n1,0.93,inhibition at 100 µM (Homo sapiens [1]): 4%
CNC(=O)c1cc(OCCCN(C)C)nn1Cc1ccccc1,0.95,
CC(C)n1nc(OCCCN(C)C)c2ccccc21,0.66,
CC(COc1nn(Cc2ccccc2)c2ccccc12)CN(C)C (centres undefined),0.62,IC50 (Homo sapiens [4]): 4.18 µM
c1ccc(-c2cc(OCCCN3CCCC3)n[nH]2)cc1,0.85,
CN(C)CCCOc1cc(-c2ccccc2)n(Cc2ccccc2)n1,1.08,IC50 (Homo sapiens [4]): 2.37 µM; bioavailability [5]: 2%; Cmax [6]: 3.1 ng/mL; AUC (Rattus norvegicus [7]): 15.5 ng·h/mL; EC50 [8]: 0.44 µM
CN(C)CCCCc1cc(-c2ccccc2)[nH]n1,0.68,
CN(C)CCCOc1cc(-c2ccccc2)nn1Cc1ccccc1,0.72,
CCN(CC)CCCOc1cc(-c2ccccc2)[nH]n1,0.42,
CN1CCCC(COc2cc(-c3ccccc3)[nH]n2)C1 (centres undefined),0.61,
COc1ccc(NC(=O)c2cc(OCCCN(C)C)nn2Cc2ccccc2)cc1,1.1,AUC (Rattus norvegicus [9]): 61.1 ng·h/mL; EC50 [8]: 5.49 µM
CN(C)CCCOc1ccn(Cc2ccccc2)n1,0.73,
CN(C)CCCOc1nn(-c2ccccc2)c2ccccc12,1.16,IC50 (Homo sapiens [4]): 2.46 µM; bioavailability [5]: 2%; Cmax [6]: 3.2 ng/mL; AUC (Rattus norvegicus [7]): 7.9 ng·h/mL
CN(C)CCCCOc1nn(Cc2ccccc2)c2ccccc12,0.79,IC50 (Homo sapiens [4]): 7.62 µM
CN(C)CCCCCOc1nn(Cc2ccccc2)c2ccccc12,0.56,
CN(C)CCCOc1cc(-c2ccccc2)[nH]n1,1.49,inhibition at 100 µM (Homo sapiens [1]): 19%; EC50 [8]: 0.72 µM
CN(C)CCCOc1cc(C(F)(F)F)[nH]n1,1.13,inhibition at 100 µM (Homo sapiens [1]): 8%
NCCCOc1nn(Cc2ccccc2)c2ccccc12,0.48,

SMILES,REA [2],further results
CN(C)CCCOc1cc(-c2ccncc2)[nH]n1,1.15,inhibition at 100 µM (Homo sapiens [1]): 0%
CN(C)CCCOc1nn(Cc2ccccc2)c2ccccc12 [BENZYDAMINE],1,IC50 (Homo sapiens [4]): 6.67 µM; EC50 [8]: 1.02 µM
COc1cc(-c2cc(OCCCN(C)C)[nH]n2)cc(OC)c1OC,1.1,IC50 (Homo sapiens [4]): 41.1 µM
CCCN(CCC)C(=O)c1cc(OCCCN(C)C)nn1Cc1ccccc1,1.22,inhibition at 100 µM (Homo sapiens [1]): 35%
CN(C)CCCOc1nn(C(=O)N(C)C)c2ccccc12,0.78,
CC(=O)n1nc(OCCCN(C)C)c2ccccc21,0.82,
CN(C)CCCOc1cc(-c2ccccc2)n(-c2ccccc2)n1,1.28,IC50 (Homo sapiens [4]): 2.84 µM; Cmax [10]: 1.4 ng/mL; bioavailability [11]: < 2%; AUC (Rattus norvegicus [9]): 3.3 ng·h/mL; EC50 [8]: 0.58 µM
Nc1ncccc1COc1cc(-c2ccccc2)[nH]n1,0.69,
CN(C)CCCOc1nn(S(C)(=O)=O)c2ccccc12,1.07,IC50 (Homo sapiens [4]): 21.6 µM
CN(C)CCCOc1nn(C(=O)c2ccccc2)c2ccccc12,1.04,IC50 (Homo sapiens [4]): 8.57 µM
CN(C)CCCNc1cc(-c2ccccc2)[nH]n1,0.66,
CN(C)CCCOc1ccn(-c2ccccc2)n1,0.71,inhibition at 100 µM (Homo sapiens [12]): 3%
CN(C)CCCOc1nn(CCc2ccccc2)c2ccccc12,0.84,
Nc1cc(COc2cc(-c3ccccc3)[nH]n2)ccn1,0.53,
CN(C)CCCOc1cc(C(=O)O)n(Cc2ccccc2)n1,1.01,
CN(C)CCCOc1[nH]nc2ccccc12,,REA [13]: 1.93; inhibition at 50 µM (Homo sapiens [14]): 50%
CN(C)CCCOc1cc(-c2ccoc2)[nH]n1,1.31,IC50 (Homo sapiens [4]): 99 µM
CN(C)CCCOc1cc(Cc2ccccc2)n[nH]1,1.54,IC50 (Homo sapiens [4]): 49.2 µM; EC50 [8]: 0.165 µM
CN(C)CCCOc1nn(CCCN(C)C)c2ccccc12,0.79,
CN(C)CCCOc1cc(C(=O)NCc2ccccc2)n(Cc2ccccc2)n1,1.22,inhibition at 100 µM (Homo sapiens [1]): 25%
CN(C)CCCOc1[nH]ncc1-c1ccccc1,1.17,IC50 (Homo sapiens [4]): 12 µM
